Results reported in ChEMBL document CHEMBL1143420, “Distribution of suramin, an antitrypanosomal drug, across the blood-brain and blood-cerebrospinal fluid interfaces in wild-type and P-glycoprotein transporter-deficient mice” (Antimicrob Agents Chemother, 2007).
Values belong to the compound of their own block, whether it stands above or below them.

Legend:
[1] = Biodistribution in wild type FVB Mdr1a/Mdr1b positive mouse caudate putamen assessed as tritiated drug level at 150 uM perfusion after 30 mins by capillary depletion assay; format: ADME, organism-based; conditions: in vivo, other, 0.5 h
In short: (§1)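 The method compared multiple-time CNS uptake in Mdr1a/Mdr1b+/+ and –/– FVB male mice (about 25 g; genotype confirmed by PCR). […] Regional dpm/g was expressed relative to plasma (RTissue%). 3-4 mice per point. Genotypes were compared by Student's t test.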

[2] = Biodistribution in perfused FVB Mdr1a/Mdr1b deficient mouse choroid plexus assessed as tritiated drug level after 2.5 mins relative to control; format: ADME, organism-based; conditions: in vivo
In short: (§2)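 Mice were perfused with artificial plasma for 4 min, then decapitated. The IVth ventricle choroid plexus was excised and preincubated 10 min in artificial CSF at 37°C. […] BALB/c tissue also received 150 µM phenylarsine oxide in 0.05% DMSO, or 0.05% DMSO alone.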

Hypothalamus [3] = test: Biodistribution in FVB Mdr1a/Mdr1b deficient mouse hypothalamus assessed as tritiated drug level at 150 uM perfusion after 30 mins by capillary depletion assay; format: ADME, organism-based; conditions: in vivo, other, 0.5 h; in short: as §1
[4] = Biodistribution in perfused wild type FVB Mdr1a/Mdr1b positive mouse choroid plexus assessed as tritiated drug level after 30 mins relative to control; format: ADME, organism-based; conditions: in vivo, 0.5 h; in short: as §2
[5] = Biodistribution in wild type FVB Mdr1a/Mdr1b positive mouse brain 4th ventricle choroid plexus assessed as tritiated drug level at 150 uM perfusion after 30 mins by capillary depletion assay; format: ADME, organism-based; conditions: in vivo, other, 0.5 h; in short: as §1
Cerebellum = test: Biodistribution in FVB Mdr1a/Mdr1b deficient mouse cerebellum assessed as tritiated drug level at 150 uM perfusion after 30 mins by capillary depletion assay; format: ADME, organism-based; conditions: in vivo, other, 0.5 h; in short: as §1
Thalamus [6] = test: Biodistribution in BALB/c mouse thalamus assessed as tritiated drug level at 150 uM perfusion after 10 mins by capillary depletion assay in presence of phenylarsine ocide; format: ADME, organism-based; conditions: in vivo, other
In short: (§3)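 BALB/c mice were perfused in situ via the heart at 5 ml/min. A 10-min preperfusion used either 150 µM phenylarsine oxide in 0.05% DMSO (final) or a 0.05% DMSO control. […] Brain regions were sampled and counted by liquid scintillation. Results are RTissue% as mean ± SEM.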

Hypothalamus [7] = test: Biodistribution in wild type FVB Mdr1a/Mdr1b positive mouse hypothalamus assessed as tritiated drug level at 150 uM perfusion after 30 mins by capillary depletion assay; format: ADME, organism-based; conditions: in vivo, other, 0.5 h; in short: as §1
Thalamus [8] = test: Biodistribution in FVB Mdr1a/Mdr1b deficient mouse thalamus assessed as tritiated drug level at 150 uM perfusion after 30 mins by capillary depletion assay; format: ADME, organism-based; conditions: in vivo, other, 0.5 h; in short: as §1
[9] = Biodistribution in perfused BALB/c mouse choroid plexus assessed as tritiated drug level after 2.5 mins in presence of phenylarsine oxide relative to control; format: ADME, organism-based; conditions: in vivo; in short: as §2
[10] = Biodistribution in FVB Mdr1a/Mdr1b deficient mouse caudate putamen assessed as tritiated drug level at 150 uM perfusion after 30 mins by capillary depletion assay; format: ADME, organism-based; conditions: in vivo, other, 0.5 h; in short: as §1
[11] = Biodistribution in wild type FVB Mdr1a/Mdr1b positive mouse pineal gland assessed as tritiated drug level at 150 uM perfusion after 30 mins by capillary depletion assay; format: ADME, organism-based; conditions: in vivo, other, 0.5 h; in short: as §1
[12] = Biodistribution in perfused FVB Mdr1a/Mdr1b deficient mouse choroid plexus assessed as tritiated drug level after 30 mins relative to control; format: ADME, organism-based; conditions: in vivo, 0.5 h; in short: as §2
[13] = Biodistribution in perfused wild type FVB Mdr1a/Mdr1b positive mouse choroid plexus assessed as tritiated drug level after 2.5 mins relative to control; format: ADME, organism-based; conditions: in vivo; in short: as §2
[14] = Biodistribution in FVB Mdr1a/Mdr1b deficient mouse frontal cortex assessed as tritiated drug level at 150 uM perfusion after 30 mins by capillary depletion assay; format: ADME, organism-based; conditions: in vivo, other, 0.5 h; in short: as §1
[15] = Biodistribution in wild type FVB Mdr1a/Mdr1b positive mouse pituitary gland assessed as tritiated drug level at 150 uM perfusion after 30 mins by capillary depletion assay; format: ADME, organism-based; conditions: in vivo, other, 0.5 h; in short: as §1
[16] = Biodistribution in perfused BALB/c mouse choroid plexus assessed as tritiated drug level after 2.5 mins in presence of DMSO relative to control; format: ADME, organism-based; conditions: in vivo; in short: as §2
Mus musculus = organism: Mus musculus; test: Drug uptake in BALB/c mouse assessed as tritiated drug level at 5 ml/min perfusion after 10 min relative to [14C]sucrose; format: ADME, organism-based; conditions: in vivo, other
[17] = Biodistribution in perfused wild type FVB Mdr1a/Mdr1b positive mouse choroid plexus assessed as drug accumulation after 30 mins; format: ADME, organism-based; conditions: in vivo, 0.5 h; in short: as §2
[18] = Biodistribution in perfused FVB Mdr1a/Mdr1b deficient mouse choroid plexus assessed as drug accumulation after 30 mins; format: ADME, organism-based; conditions: in vivo, 0.5 h; in short: as §2
[19] = Biodistribution in wild type FVB Mdr1a/Mdr1b positive mouse choroid plexus assessed as tritiated drug level at 150 uM perfusion after 30 mins by capillary depletion assay; format: ADME, organism-based; conditions: in vivo, other, 0.5 h; in short: as §1
[20] = Biodistribution in BALB/c mouse pineal gland assessed as tritiated drug level at 5 ml/min perfusion after 30 min; format: ADME, organism-based; conditions: in vivo, other, 0.5 h
In short: (§4)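 BALB/c mice were anesthetized (medetomidine 2 mg/kg, ketamine 150 mg/kg), heparinized, and perfused via the left ventricle at 5 ml/min with oxygenated artificial plasma (Krebs-Henseleit base, 1 g/liter BSA, 37°C). […] Tissue dpm/g was expressed as % of plasma dpm/ml (RTissue%). 3-4 mice per point.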

[21] = Biodistribution in perfused FVB Mdr1a/Mdr1b deficient mouse choroid plexus assessed as drug accumulation after 2.5 mins; format: ADME, organism-based; conditions: in vivo; in short: as §2
[22] = Biodistribution in BALB/c mouse 4th ventricle choroid plexus assessed as tritiated drug level at 5 ml/min perfusion after 30 min; format: ADME, organism-based; conditions: in vivo, other, 0.5 h; in short: as §4
[23] = Biodistribution in perfused BALB/c mouse choroid plexus assessed as drug accumulation after 2.5 mins in presence of phenylarsine oxide; format: ADME, organism-based; conditions: in vivo; in short: as §2
[24] = Partition coefficient of the compound; conditions: octanol/water
[25] = Biodistribution in FVB Mdr1a/Mdr1b deficient mouse pituitary gland assessed as tritiated drug level at 150 uM perfusion after 30 mins by capillary depletion assay; format: ADME, organism-based; conditions: in vivo, other, 0.5 h; in short: as §1
[26] = Protein binding in artificial plasma assessed as tritiated drug level; format: ADME, cell-free; conditions: read-out: PPB (converted)
In short: (§5)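 [3H]suramin (0.14 µCi) was dissolved in 0.7 ml of warmed artificial plasma, mouse plasma, or reconstituted human plasma. Binding was measured by centrifugal ultrafiltration. Mouse plasma came from heparinized cardiac blood of male FVB mice, spun at 5,400 x g for 10 min. Human plasma was lyophilized citrated plasma. Protein retention by the filter was checked by the Lowry method.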

[27] = Biodistribution in BALB/c mouse pituitary gland assessed as tritiated drug level at 5 ml/min perfusion after 30 min; format: ADME, organism-based; conditions: in vivo, other, 0.5 h; in short: as §4
[28] = Biodistribution in BALB/c mouse choroid plexus assessed as tritiated drug level at 150 uM perfusion after 10 mins by capillary depletion assay in presence of DMSO; format: ADME, organism-based; conditions: in vivo, other; in short: as §3
[29] = Biodistribution in perfused wild type FVB Mdr1a/Mdr1b positive mouse choroid plexus assessed as drug accumulation after 2.5 mins; format: ADME, organism-based; conditions: in vivo; in short: as §2
[30] = Biodistribution in FVB Mdr1a/Mdr1b deficient mouse choroid plexus assessed as tritiated drug level at 150 uM perfusion after 30 mins by capillary depletion assay; format: ADME, organism-based; conditions: in vivo, other, 0.5 h; in short: as §1
[31] = Protein binding in human plasma assessed as tritiated drug level; format: ADME, cell-free; conditions: read-out: PPB (converted); in short: as §5
[32] = Biodistribution in FVB Mdr1a/Mdr1b deficient mouse pineal gland assessed as tritiated drug level at 150 uM perfusion after 30 mins by capillary depletion assay; format: ADME, organism-based; conditions: in vivo, other, 0.5 h; in short: as §1
[33] = Biodistribution in perfused BALB/c mouse choroid plexus assessed as drug accumulation after 2.5 mins in presence of DMSO; format: ADME, organism-based; conditions: in vivo; in short: as §2
[34] = Protein binding in mouse plasma assessed as tritiated drug level; format: ADME, cell-free; conditions: read-out: PPB (converted); in short: as §5

- Drug uptake [1]: 1.1%
- Drug uptake [2]: 1.8%
- Drug uptake (Hypothalamus [3]): 5.8%
- Drug uptake [4]: 2.1%
- Drug uptake [5]: 83.2%
- Drug uptake (Cerebellum): 2.5%
- Drug uptake (Hypothalamus [7]): 2.2%
- Drug uptake (Thalamus [8]): 3.4%
- Drug uptake [9]: 1.6%
- Drug uptake [10]: 2.5%
- Drug uptake [11]: 54.4%
- Drug uptake [12]: 2.6%
- Drug uptake [13]: 0.9%
- Drug uptake [14]: 2.5%
- Drug uptake [15]: 80.4%
- Drug uptake [16]: 0.7%
- Drug uptake (Mus musculus): 1.56%
SMILES: OC[C@H]1O[C@@](CO)(O[C@H]2O[C@H](CO)[C@@H](O)[C@H](O)[C@H]2O)[C@@H](O)[C@@H]1O [SUCROSE]
- Activity (Thalamus [6]): 2.2%

- Drug uptake [17]: 25.3%
- Drug uptake [18]: 26.6%
- Drug uptake [19]: 100%
- Drug uptake [2]: 12.5%
- Drug uptake [20]: 388%
- Drug uptake [21]: 10.9%
- Drug uptake [22]: 163%
- Drug uptake [23]: 11.4%
- partition coefficient [24]: 0.00023
- Drug uptake [25]: 57%
- Drug uptake [4]: 27.2%
- fraction unbound [26]: 0.047
- Drug uptake [27]: 39%
- Drug uptake [28]: 99.4%
- Drug uptake [29]: 8.6%
- Drug uptake [30]: 97%
- fraction unbound [31]: 0.006
- Drug uptake [32]: 437%
- Drug uptake [33]: 6.7%
- Drug uptake [9]: 13%
- Drug uptake [11]: 263%
- Drug uptake [12]: 29.3%
- Drug uptake [13]: 9.5%
- Drug uptake [15]: 46%
- Drug uptake [16]: 7.4%
- fraction unbound [34]: 0.03
SMILES: Cc1ccc(C(=O)Nc2ccc(S(=O)(=O)O)c3cc(S(=O)(=O)O)cc(S(=O)(=O)O)c23)cc1NC(=O)c1cccc(NC(=O)Nc2cccc(C(=O)Nc3cc(C(=O)Nc4ccc(S(=O)(=O)O)c5cc(S(=O)(=O)O)cc(S(=O)(=O)O)c45)ccc3C)c2)c1 [SURAMIN]
